Source: ChEMBL document CHEMBL1144562, “Synthesis of a new class of 2-anilino substituted nicotinyl arylsulfonylhydrazides as potential anticancer and antibacterial agents” (2007)
In brackets after ≈: the same amount, converted by molar mass.

Assays:
[1] = Antitumor activity against LOX IMV1 cells; assay type: functional; conditions: Homo sapiens
Vibrio = experiment: Antibacterial activity against Vibrio species after 18 hrs; assay type: functional
In short: (§1)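 Disc diffusion (Kirby–Bauer) on Mueller-Hinton agar inoculated with fresh bacteria at 1-5 × 10^4 cfu mL-1. Compounds were dissolved in DMF at a range of concentrations, and discs were placed in triplicate. Plates were incubated at 30 °C for 18 h. MIC was taken as the lowest concentration giving no visible bacterial growth on the plate.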

HOP-62 = experiment: Antitumor activity against HOP62 cells; assay type: functional; conditions: Homo sapiens
A498 = experiment: Antitumor activity against A498 cells; assay type: functional; conditions: Homo sapiens
UACC-257 = experiment: Antitumor activity against UACC257 cells; assay type: functional; conditions: Homo sapiens
In short: (§2)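 Tested in the NCI 60-human-tumour-cell-line panel at five concentrations, in 10-fold dilutions from 10^-4 to 10^-8 M. Three parameters were taken from the dose-response data, each as log10 of the molar concentration: GI50 (50% net growth inhibition), TGI (total growth inhibition) and LC50 (50% net cell death).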

SK-OV-3 = experiment: Antitumor activity against SKOV3 cells; assay type: functional; conditions: Homo sapiens; in short: as §2
EKVX = experiment: Antitumor activity against EKVX cells; assay type: functional; conditions: Homo sapiens
HCT-15 = experiment: Antitumor activity against HCT15 cells; assay type: functional; conditions: Homo sapiens
OVCAR-4 = experiment: Antitumor activity against OVCAR4 cells; assay type: functional; conditions: Homo sapiens
HCT-116 = experiment: Antitumor activity against HCT116 cells; assay type: functional; conditions: Homo sapiens
DU-145 = experiment: Antitumor activity against DU145 cells; assay type: functional; conditions: Homo sapiens
NCI-H226 = experiment: Antitumor activity against NCI-H226 cells; assay type: functional; conditions: Homo sapiens
[2] = Antitumor activity against HL60 (TB) cells; assay type: functional, HL-60(TB); conditions: Homo sapiens, HL-60
In short: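 NCI 60-cell-line in vitro screen (leukaemia subpanel). Compound tested at five 10-fold dilutions from 10^-4 to 10^-8 M. Dose-response parameters: GI50 (concentration giving 50% net growth inhibition), TGI (total growth inhibition) and LC50 (50% net cell death), each reported as log10 of molar concentration.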

CAKI-1 = experiment: Antitumor activity against CAKI1 cells; assay type: functional; conditions: Homo sapiens
Bacillus subtilis = experiment: Antibacterial activity against Bacillus subtilis MTCC 441 after 18 hrs; assay type: functional; conditions: MTCC 441, 18 h; in short: as §1
Escherichia coli = experiment: Antibacterial activity against Escherichia coli MTCC 448 after 18 hrs; assay type: functional; conditions: MTCC 448, 18 h; in short: as §1
T47D = experiment: Antitumor activity against T47D cells; assay type: functional; conditions: Homo sapiens; in short: as §2
UACC-62 = experiment: Antitumor activity against UACC62 cells; assay type: functional; conditions: Homo sapiens; in short: as §2
SW-620 = experiment: Antitumor activity against SW620 cells; assay type: functional; conditions: Homo sapiens; in short: as §2
KM12 = experiment: Antitumor activity against KM12 cells; assay type: functional; conditions: Homo sapiens
CCRF-CEM = experiment: Antitumor activity against CCRF-CEM cells; assay type: functional; conditions: Homo sapiens
SF-268 = experiment: Antitumor activity against SF268 cells; assay type: functional; conditions: Homo sapiens
PC-3 = experiment: Antitumor activity against PC3 cells; assay type: functional; conditions: Homo sapiens
SNB-75 = experiment: Antitumor activity against SNB75 cells; assay type: functional; conditions: Homo sapiens; in short: as §2
HCC 2998 = experiment: Antitumor activity against HCC2998 cells; assay type: functional; conditions: Homo sapiens
SK-MEL-5 = experiment: Antitumor activity against SK-MEL-5 cells; assay type: functional; conditions: Homo sapiens; in short: as §2
NCI-H460 = experiment: Antitumor activity against NCI-H460 cells; assay type: functional; conditions: Homo sapiens
TK-10 = experiment: Antitumor activity against TK10 cells; assay type: functional; conditions: Homo sapiens; in short: as §2
[3] = Antitumor activity against MALME 3M cells; assay type: functional; conditions: Homo sapiens
K562 = experiment: Antitumor activity against K562 cells; assay type: functional; conditions: Homo sapiens
HT-29 = experiment: Antitumor activity against HT29 cells; assay type: functional; conditions: Homo sapiens
HOP-92 = experiment: Antitumor activity against HOP92 cells; assay type: functional; conditions: Homo sapiens
MOLT-4 = experiment: Antitumor activity against MOLT4 cells; assay type: functional; conditions: Homo sapiens
Pseudomonas aeruginosa = experiment: Antibacterial activity against Pseudomonas aeruginosa MTCC 424 after 18 hrs; assay type: functional; conditions: MTCC 424, 18 h; in short: as §1
SK-MEL-28 = experiment: Antitumor activity against SK-MEL-28 cells; assay type: functional; conditions: Homo sapiens
M14 = experiment: Antitumor activity against M14 cells; assay type: functional; conditions: Homo sapiens
MCF7 = experiment: Antitumor activity against MCF7 cells; assay type: functional; conditions: Homo sapiens
MDA-MB-435 = experiment: Antitumor activity against MDA-MB-435 cells; assay type: functional; conditions: Homo sapiens
SF-539 = experiment: Antitumor activity against SF539 cells; assay type: functional; conditions: Homo sapiens
Hs-578T = experiment: Antitumor activity against HS578T cells; assay type: functional; conditions: Homo sapiens
[4] = read-out: Log LC50 (the source's name) (converted)

O=C(NNS(=O)(=O)c1ccc(F)cc1)c1cccnc1Nc1ccc(Cl)cc1Cl
GI50 [1]: 32.4 µM | LC50 [1]: > 100 µM | TGI ([1]; read-out: Log TGI (converted)): > 100 µM | MIC (Vibrio): 20 µg/mL (≈ 43.9 µM) | GI50 (HOP-62): 30.9 µM | CC50 (HOP-62; [4]): > 100 µM | TGI (HOP-62; read-out: Log TGI (converted)): 85.1 µM | GI50 (A498): 17.4 µM | LC50 (A498): 77.6 µM | TGI (A498; read-out: Log TGI (converted)): 36.3 µM | GI50 (UACC-257): 11.7 µM | LC50 (UACC-257): > 100 µM | TGI (UACC-257; read-out: Log TGI (converted)): 52.5 µM | GI50 (SK-OV-3): 38 µM | CC50 (SK-OV-3; [4]): > 100 µM | TGI (SK-OV-3; read-out: Log TGI (converted)): > 100 µM | GI50 (EKVX): 29.5 µM | LC50 (EKVX): > 100 µM | TGI (EKVX; read-out: Log TGI (converted)): > 100 µM | GI50 (HCT-15): 26.9 µM | LC50 (HCT-15): > 100 µM | TGI (HCT-15; read-out: Log TGI (converted)): > 83.2 µM | GI50 (OVCAR-4): 38 µM | LC50 (lethal concentration, 50%) (OVCAR-4): > 100 µM | TGI (OVCAR-4; read-out: Log TGI (converted)): > 100 µM | GI50 (HCT-116): 30.2 µM | LC50 (HCT-116): > 100 µM | TGI (HCT-116; read-out: Log TGI (converted)): > 100 µM | GI50 (DU-145): 22.9 µM | LC50 (DU-145): > 100 µM | TGI (DU-145; read-out: Log TGI (converted)): 55 µM | GI50 (NCI-H226): 29.5 µM | CC50 (NCI-H226; [4]): > 100 µM | TGI (NCI-H226; read-out: Log TGI (converted)): 97.7 µM | GI50 [2]: 25.1 µM | LC50 [2]: > 100 µM | TGI ([2]; read-out: Log TGI (converted)): 61.7 µM | GI50 (CAKI-1): 30.9 µM | LC50 (CAKI-1): > 100 µM | TGI (CAKI-1; read-out: Log TGI (converted)): > 100 µM | MIC (Bacillus subtilis): 9 µg/mL (≈ 19.8 µM) | MIC (Escherichia coli): 15 µg/mL (≈ 32.9 µM) | GI50 (T47D): 18.6 µM | CC50 (T47D; [4]): > 100 µM | TGI (T47D; read-out: Log TGI (converted)): > 97.7 µM | GI50 (UACC-62): 45.7 µM | LC50 (UACC-62): > 100 µM | TGI (UACC-62; read-out: Log TGI (converted)): > 100 µM | GI50 (SW-620): 28.8 µM | CC50 (SW-620; [4]): > 100 µM | TGI (SW-620; read-out: Log TGI (converted)): > 100 µM | GI50 (KM12): 22.9 µM | CC50 (KM12; [4]): > 100 µM | TGI (KM12; read-out: Log TGI (converted)): 49 µM | LC50 (CCRF-CEM): > 100 µM | TGI (CCRF-CEM; read-out: Log TGI (converted)): > 100 µM | GI50 (CCRF-CEM; read-out: pGI50 (converted)): 20.9 µM | GI50 (SF-268): 45.7 µM | LC50 (SF-268): > 100 µM | TGI (SF-268; read-out: Log TGI (converted)): > 100 µM | GI50 (PC-3): 14.8 µM | LC50 (PC-3): 69.2 µM | TGI (PC-3; read-out: Log TGI (converted)): 32.4 µM | GI50 (SNB-75): 25.7 µM | CC50 (SNB-75; [4]): > 100 µM | TGI (SNB-75; read-out: Log TGI (converted)): > 100 µM | GI50 (HCC 2998): 30.2 µM | LC50 (HCC 2998): > 100 µM | TGI (HCC 2998; read-out: Log TGI (converted)): > 100 µM | GI50 (SK-MEL-5): 25.1 µM | LC50 (SK-MEL-5): > 100 µM | TGI (SK-MEL-5; read-out: Log TGI (converted)): 85.1 µM | GI50 (NCI-H460): 31.6 µM | LC50 (NCI-H460): > 100 µM | TGI (NCI-H460; read-out: Log TGI (converted)): > 100 µM | GI50 (TK-10): 33.9 µM | LC50 (TK-10): > 100 µM | TGI (TK-10; read-out: Log TGI (converted)): > 100 µM | GI50 [3]: 34.7 µM | CC50 [3, 4]: > 100 µM | TGI ([3]; read-out: Log TGI (converted)): > 100 µM | GI50 (K562): 20 µM | LC50 (K562): > 100 µM | TGI (K562; read-out: Log TGI (converted)): 83.2 µM | GI50 (HT-29): 21.9 µM | LC50 (HT-29): > 100 µM | TGI (HT-29; read-out: Log TGI (converted)): 57.5 µM | GI50 (HOP-92): 15.5 µM | CC50 (HOP-92; [4]): 85.1 µM | TGI (HOP-92; read-out: Log TGI (converted)): 36.3 µM | GI50 (MOLT-4): 22.9 µM | LC50 (MOLT-4): > 100 µM | TGI (MOLT-4; read-out: Log TGI (converted)): > 100 µM | MIC (Pseudomonas aeruginosa): > 25 µg/mL | GI50 (SK-MEL-28): 89.1 µM | LC50 (SK-MEL-28): > 100 µM | TGI (SK-MEL-28; read-out: Log TGI (converted)): > 100 µM | GI50 (M14): 46.8 µM | LC50 (M14): > 100 µM | TGI (M14; read-out: Log TGI (converted)): > 100 µM | GI50 (MCF7): 31.6 µM | LC50 (MCF7): > 100 µM | TGI (MCF7; read-out: Log TGI (converted)): > 100 µM | GI50 (MDA-MB-435): 85.1 µM | LC50 (MDA-MB-435): > 100 µM | TGI (MDA-MB-435; read-out: Log TGI (converted)): > 100 µM | GI50 (SF-539): 26.3 µM | LC50 (SF-539): > 100 µM | TGI (SF-539; read-out: Log TGI (converted)): 74.1 µM | GI50 (Hs-578T): 28.2 µM | CC50 (Hs-578T; [4]): > 100 µM | TGI (Hs-578T; read-out: Log TGI (converted)): > 100 µM
